Results reported in ChEMBL document CHEMBL1833825, “3-Aryl-2-[1H-benzotriazol-1-yl]acrylonitriles: a novel class of potent tubulin inhibitors” (Eur J Med Chem, 2011).
Values belong to the compound of their own block, whether it stands above or below them. Calls of active or inactive are those of the source. The rule behind the calls is not given here.

Experiments:
[1] = Cytotoxicity against human MT4 cells infected with HTLV-1 after 96 hrs by MTT assay; type: cell-based
In short: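 Mock-infected MT-4 cells (CD4+ T-cells carrying integrated HTLV-1 genome) were seeded at 1×10^5 cells/mL in RPMI-1640 with 10% FCS and penicillin/streptomycin. They were given serial compound dilutions for 96 h at 37 °C, 5% CO2, and viability was read by MTT. The value is the concentration reducing viability by 50%. Mean of two experiments; duplicate variation <15%.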

SK-MEL-28 = assay: Antiproliferative activity against human SK-MEL-28 cells after 96 hrs by MTT assay; type: functional; conditions: SK-MEL-28, 96 h
In short: (§1)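 Solid-tumor lines (SK-MEL-28, MCF-7, SK-MES-1, HepG-2, DU-145) were seeded at 1×10^5 cells/mL in their specific media with 10% FCS plus antibiotics. Serial dilutions of compounds (100 mM DMSO stocks diluted in medium) were applied for 96 h at 37 °C, 5% CO2, with MTT readout. 50% proliferation-inhibition concentration; untreated controls underwent ≥3 multiplication rounds; mean of two experiments, duplicate variation <15%.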

SK-MES-1 = assay: Antiproliferative activity against human SKMES1 cells after 96 hrs by MTT assay; type: functional; conditions: SK-MES-1, 96 h; in short: as §1
CCRF-SB = assay: Antiproliferative activity against human CCRF-SB cells after 96 hrs by MTT assay; type: functional
In short: (§2)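 Hematological lines (CCRF-CEM, CCRF-SB, WIL-2NS) were seeded exponentially growing at 1×10^5 cells/mL in RPMI-1640 with 10% FCS, penicillin G and streptomycin. They were exposed to serial dilutions (from 100 mM DMSO stocks) for 96 h at 37 °C, 5% CO2, then read by MTT. The value is the concentration giving 50% proliferation reduction, with controls allowed ≥3 rounds of multiplication. Mean of two experiments; duplicate variation <15%.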

WIL2-NS = assay: Antiproliferative activity against human WIL2-NS cells after 96 hrs by MTT assay; type: functional; in short: as §2
HepG2 = assay: Antiproliferative activity against human HepG2 cells after 96 hrs by MTT assay; type: functional; conditions: HepG2, 96 h; in short: as §1
MCF7 = assay: Antiproliferative activity against human MCF7 cells after 96 hrs by MTT assay; type: functional; conditions: MCF7, 96 h; in short: as §1
CCRF-CEM = assay: Antiproliferative activity against human CCRF-CEM cells after 96 hrs by MTT assay; type: functional; conditions: read-out: CC50; in short: as §2
DU-145 = assay: Antiproliferative activity against human DU145 cells after 96 hrs by MTT assay; type: functional; conditions: DU-145, 96 h, read-out: CC50; in short: as §1
K562 [2] = assay: Cell cycle arrest in human K562 cells assessed as accumulation at S phase at total growth inhibitory compound concentration 24 hrs using propidium iodide staining by FACS analysis (reference value: 47%); type: functional; parameters: scale not given: the % may be the effect or the level left
K562 [3] = assay: Cell cycle arrest in human K562 cells assessed as accumulation at G2/M phase at total growth inhibitory compound concentration 24 hrs using propidium iodide staining by FACS analysis (reference value: 18%); type: functional; parameters: scale not given: the % may be the effect or the level left
K562 [4] = assay: Cell cycle arrest in human K562 cells assessed as accumulation at G0/G1 phase at total growth inhibitory compound concentration 24 hrs using propidium iodide staining by FACS analysis (reference value: 35%); type: functional; parameters: scale not given: the % may be the effect or the level left
[5] = Displacement of [3H]paclitaxel from biotin-labeled tubulin after 2 hrs by competitive scintillation proximity assay
[6] = Displacement of [3H]colchicine from biotin-labeled tubulin after 2 hrs by competitive scintillation proximity assay
In short: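 Scintillation proximity format: biotinylated tubulin, reconstituted per manufacturer, was incubated with [3H]colchicine and diluted compound in binding buffer at 37 °C for 2 h. Streptavidin-coated yttrium SPA beads were then added and bound radioactivity counted. IC50 came from nonlinear regression.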

Structure (SMILES): Cc1cc2nnn(/C(C#N)=C/c3ccc4c(c3)OCO4)c2cc1C
CC50 at 96 h [1]: 1.3 µM

Structure (SMILES): COc1cccc(/C=C(\C#N)n2nnc3ccccc32)c1
CC50 at 96 h [1]: 4.7 µM

Structure (SMILES): N#C/C(=C\c1ccc(Cl)cc1)n1nc2ccccc2n1
CC50 at 96 h [1]: 16 µM

Structure (SMILES): N#C/C(=C\c1cccc([N+](=O)[O-])c1)n1nnc2ccccc21
CC50 at 96 h [1]: 0.4 µM

Structure (SMILES): N#C/C(=C\c1ccccc1)n1nnc2ccccc21
CC50 at 96 h [1]: 4 µM

Structure (SMILES): N#C/C(=C\c1ccc(Cl)cc1)n1nnc2ccccc21
CC50 at 96 h [1]: 0.4 µM

Structure (SMILES): N#C/C(=C\c1ccccc1)n1nc2ccccc2n1
CC50 at 96 h [1]: 12 µM

Structure (SMILES): N#C/C(=C\c1ccccc1I)n1nnc2ccccc21
CC50 at 96 h [1]: 25 µM

Structure (SMILES): COc1cc([C@@H]2c3cc4c(cc3[C@@H](O[C@@H]3O[C@@H]5CO[C@@H](C)O[C@H]5[C@H](O)[C@H]3O)[C@H]3COC(=O)[C@H]23)OCO4)cc(OC)c1O [ETOPOSIDE]
CC50 (SK-MEL-28): 1.2 µM
CC50 at 96 h [1]: 0.09 µM
CC50 (SK-MES-1): 0.3 µM
CC50 (CCRF-SB): 0.1 µM
CC50 (WIL2-NS): 0.2 µM
CC50 (HepG2): 0.7 µM
CC50 (MCF7): 1 µM

Structure (SMILES): Cc1cc2nnn(/C(C#N)=C/c3cccc([N+](=O)[O-])c3)c2cc1C
CC50 at 96 h [1]: 0.5 µM

Structure (SMILES): N#C/C(=C\c1ccco1)n1nc2ccccc2n1
CC50 at 96 h [1]: 375 µM

Structure (SMILES): N#C/C(=C\c1ccc(C(=O)O)cc1)n1nc2ccccc2n1
CC50 at 96 h [1]: 16 µM

Structure (SMILES): COc1cc(/C=C(\C#N)n2nnc3ccccc32)cc(OC)c1OC
CC50 at 96 h [1]: 2.5 µM

Structure (SMILES): Sc1ncnc2nc[nH]c12 [MERCAPTOPURINE ANHYDROUS]
CC50 (SK-MEL-28): 15 µM
CC50 at 96 h [1]: 0.1 µM
CC50 (SK-MES-1): 58 µM
CC50 (CCRF-SB): 1.1 µM
CC50 (WIL2-NS): 3 µM
CC50 (HepG2): 8 µM
CC50 (MCF7): 3.2 µM

Structure (SMILES): Cc1cc2nnn(/C(C#N)=C/c3ccc(Cl)cc3)c2cc1C
CC50 at 96 h [1]: 24 µM

Structure (SMILES): N#C/C(=C\c1ccc(Cl)cc1Cl)n1nnc2ccccc21
CC50 at 96 h [1]: 6 µM

Structure (SMILES): COc1ccc(/C=C(\C#N)n2nnc3cc(Cl)c(Cl)cc32)cc1
CC50 (SK-MEL-28): > 100 µM
CC50 at 96 h [1]: 14 µM
CC50 (SK-MES-1): > 100 µM
CC50 (CCRF-SB): > 100 µM
CC50 (WIL2-NS): > 100 µM
IC50 (50% antiproliferative concentration) (CCRF-CEM): > 100 µM
CC50 (HepG2): > 100 µM
CC50 (MCF7): > 100 µM
IC50 (50% proliferation-inhibition concentration) (DU-145): > 100 µM

Structure (SMILES): COc1ccc(/C=C(\C#N)n2nc3ccccc3n2)cc1OC
CC50 at 96 h [1]: 360 µM

Structure (SMILES): Cc1ccc(/C=C(\C#N)n2nnc3ccccc32)cc1
CC50 (SK-MEL-28): 0.3 µM
CC50 at 96 h [1]: 0.5 µM
CC50 (SK-MES-1): 1.7 µM
CC50 (CCRF-SB): 0.07 µM
CC50 (WIL2-NS): 0.2 µM
IC50 (50% antiproliferative concentration) (CCRF-CEM): 0.2 µM
CC50 (HepG2): 2.2 µM
CC50 (MCF7): 0.7 µM
IC50 (50% proliferation-inhibition concentration) (DU-145): 0.5 µM

Structure (SMILES): N#C/C(=C\c1ccc(C(=O)O)cc1)n1nnc2ccccc21
CC50 at 96 h [1]: 17 µM

Structure (SMILES): N#C/C(=C\c1ccc(Br)cc1)n1nnc2ccccc21
Activity (K562 [2]): 22.41%
CC50 (SK-MEL-28): 1.1 µM
CC50 at 96 h [1]: 0.4 µM
CC50 (SK-MES-1): 2.4 µM
CC50 (CCRF-SB): 0.3 µM
CC50 (WIL2-NS): 0.6 µM
IC50 (50% antiproliferative concentration) (CCRF-CEM): 0.4 µM
CC50 (HepG2): 2.1 µM
Activity (K562 [3]): 35.34%
CC50 (MCF7): 0.7 µM
Activity (K562 [4]): 42.25%
IC50 (50% proliferation-inhibition concentration) (DU-145): 1.7 µM

Structure (SMILES): Cc1ccc(/C=C(\C#N)n2nnc3cc(Cl)c(Cl)cc32)cc1
Activity (K562 [2]): 15.5%
CC50 (SK-MEL-28): 20 µM
CC50 at 96 h [1]: 1.7 µM
CC50 (SK-MES-1): 27 µM
CC50 (CCRF-SB): 2.8 µM
CC50 (WIL2-NS): 7 µM
IC50 (50% antiproliferative concentration) (CCRF-CEM): 2.8 µM
CC50 (HepG2): 21 µM
Activity (K562 [3]): 67%
CC50 (MCF7): 27 µM
Activity (K562 [4]): 18.5%
IC50 (50% proliferation-inhibition concentration) (DU-145): 17 µM

Structure (SMILES): COc1ccccc1/C=C(\C#N)n1nnc2ccccc21
CC50 at 96 h [1]: 8.3 µM

Structure (SMILES): N#C/C(=C\c1ccc(Br)cc1)n1nnc2cc(Cl)c(Cl)cc21
CC50 (SK-MEL-28): 10 µM
CC50 at 96 h [1]: 5.4 µM
CC50 (SK-MES-1): 10 µM
CC50 (CCRF-SB): 12 µM
CC50 (WIL2-NS): 18 µM
IC50 (50% antiproliferative concentration) (CCRF-CEM): 5.3 µM
CC50 (HepG2): 12 µM
CC50 (MCF7): 8.4 µM
IC50 (50% proliferation-inhibition concentration) (DU-145): 7 µM

Structure (SMILES): N#C/C(=C\c1cccs1)n1nc2ccccc2n1
CC50 at 96 h [1]: 132 µM

Structure (SMILES): N#C/C(=C\c1ccc(F)cc1)n1nc2ccccc2n1
CC50 at 96 h [1]: 32 µM

Structure (SMILES): N#C/C(=C\c1ccccc1[N+](=O)[O-])n1nnc2ccccc21
CC50 at 96 h [1]: 31 µM

Structure (SMILES): COc1ccc(/C=C(\C#N)n2nnc3ccccc32)cc1
Activity (K562 [2]): 24%
CC50 (SK-MEL-28): 0.2 µM
CC50 at 96 h [1]: 0.05 µM
CC50 (SK-MES-1): 0.6 µM
CC50 (CCRF-SB): 0.09 µM
CC50 (WIL2-NS): 0.1 µM
IC50 (50% antiproliferative concentration) (CCRF-CEM): 0.2 µM
CC50 (HepG2): 0.8 µM
Activity (K562 [3]): 70.5%
CC50 (MCF7): 0.1 µM
Activity (K562 [4]): 5.5%
IC50 (50% proliferation-inhibition concentration) (DU-145): 0.6 µM

inhibition [5]: inactive
IC50 [6]: 0.85 µM
Structure (SMILES): N#C/C(=C\c1ccc2c(c1)OCO2)n1nnc2ccccc21
Activity (K562 [2]): 22.67%
CC50 (SK-MEL-28): 3.3 µM
CC50 at 96 h [1]: 0.1 µM
CC50 (SK-MES-1): 3.3 µM
CC50 (CCRF-SB): 0.6 µM
CC50 (WIL2-NS): 0.6 µM
IC50 (50% antiproliferative concentration) (CCRF-CEM): 0.9 µM
CC50 (HepG2): 3.1 µM
Activity (K562 [3]): 66.34%
CC50 (MCF7): 1.3 µM
Activity (K562 [4]): 10.9%
IC50 (50% proliferation-inhibition concentration) (DU-145): 3.4 µM

Structure (SMILES): COc1ccc(/C=C(\C#N)n2nnc3ccc(C(F)(F)F)cc32)cc1
CC50 at 96 h [1]: 200 µM

Structure (SMILES): Cc1ccc(/C=C(\C#N)n2nc3ccccc3n2)cc1
CC50 at 96 h [1]: 20 µM

Structure (SMILES): N#C/C(=C\c1ccc([N+](=O)[O-])cc1)n1nc2ccccc2n1
CC50 at 96 h [1]: 0.4 µM

Structure (SMILES): N#C/C(=C\c1cccc([N+](=O)[O-])c1)n1nnc2cc(C(F)(F)F)ccc21
CC50 at 96 h [1]: 0.7 µM

Structure (SMILES): N#C/C(=C\c1ccc2c(c1)OCO2)n1nnc2ccc(C(F)(F)F)cc21
CC50 at 96 h [1]: 52 µM

Structure (SMILES): COc1ccc(/C=C(\C#N)n2nnc3ccccc32)cc1OC
CC50 at 96 h [1]: 7.5 µM
